Assay results: ChEMBL document CHEMBL1944609, “Niphatenones, glycerol ethers from the sponge Niphates digitalis block androgen receptor transcriptional activity in prostate cancer cells: structure elucidation, synthesis, and biological activity” (J Med Chem, 2012)
Activity calls are given as the source filed them. The rule behind the calls is not given here.

What was measured:
[1] = target: T1, Androgen receptor (Homo sapiens) (UniProt P10275); test: Antagonist activity at androgen receptor in human LNCAP cells transfected with p6.1-luciferase assessed as inhibition of R1881-induced transcriptional activity at 3.5 uM pretreated 1 hr prior to R1881 addition measured after 48 hrs by luciferase reporter gene assay; type: functional, cell-based
T1 sequence (whole entry): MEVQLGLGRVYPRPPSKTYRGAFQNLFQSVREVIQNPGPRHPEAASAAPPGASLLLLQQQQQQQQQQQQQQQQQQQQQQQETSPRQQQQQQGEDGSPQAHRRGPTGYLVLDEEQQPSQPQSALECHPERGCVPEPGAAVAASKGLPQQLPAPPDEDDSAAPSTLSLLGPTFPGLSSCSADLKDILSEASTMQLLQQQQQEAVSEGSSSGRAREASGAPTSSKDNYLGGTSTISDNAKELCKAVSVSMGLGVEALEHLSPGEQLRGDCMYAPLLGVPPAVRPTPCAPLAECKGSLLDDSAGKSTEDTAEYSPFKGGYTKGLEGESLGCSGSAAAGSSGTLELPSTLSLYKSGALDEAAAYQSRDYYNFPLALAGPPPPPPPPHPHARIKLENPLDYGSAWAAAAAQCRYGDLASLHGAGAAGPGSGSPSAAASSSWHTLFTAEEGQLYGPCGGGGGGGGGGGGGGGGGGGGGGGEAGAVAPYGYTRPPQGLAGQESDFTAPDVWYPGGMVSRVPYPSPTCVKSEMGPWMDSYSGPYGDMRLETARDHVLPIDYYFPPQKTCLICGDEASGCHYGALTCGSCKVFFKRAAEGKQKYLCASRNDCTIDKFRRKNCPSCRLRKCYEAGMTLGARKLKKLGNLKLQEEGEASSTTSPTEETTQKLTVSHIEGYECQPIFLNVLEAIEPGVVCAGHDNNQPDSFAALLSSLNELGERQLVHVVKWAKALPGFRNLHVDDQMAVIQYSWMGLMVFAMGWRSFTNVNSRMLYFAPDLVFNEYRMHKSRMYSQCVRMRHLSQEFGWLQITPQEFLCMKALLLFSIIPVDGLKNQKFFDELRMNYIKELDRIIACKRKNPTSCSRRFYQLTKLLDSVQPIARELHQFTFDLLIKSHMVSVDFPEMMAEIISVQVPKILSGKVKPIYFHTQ
Outline: (§1)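 LNCaP cells were transfected using lipofectin in serum-free, phenol red-free medium with PSA (6.1 kb) luciferase (0.5 μg/well) plus empty vector (1 μg/well) for 24 h. Cells were then given a 1 h compound pretreatment before R1881 was added. After 48 h, luciferase was read and normalized to Bradford protein, expressed as % of the R1881 + DMSO vehicle maximum. Data are mean ± SD of three experiments, each in triplicate.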

[2] = target: T1, Androgen receptor (Homo sapiens); test: Antagonist activity at androgen receptor in human LNCAP cells transfected with p6.1-luciferase assessed as inhibition of R1881-induced transcriptional activity at 7 uM pretreated 1 hr prior to R1881 addition measured after 48 hrs by luciferase reporter gene assay; type: functional, cell-based; outline: as §1
PC-3 = test: Antiproliferative activity against androgen receptor deficient human PC3 cells at 14 uM after 24 hrs by BrdU incorporation assay; type: functional, cell-based
Outline: (§2)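 PC3 cells were seeded for 24 h in phenol red DMEM with 5% FBS and penicillin/streptomycin, then pretreated for 1 h and cultured 24 h. BrdU was added for 2 h, then cells were fixed and incubated with anti-BrdU-POD for 1.5 h; absorbance was read at 570 nm. Data are mean ± SD of three experiments, 6 technical replicates each, analyzed by Student's t test.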

LNCaP = test: Antiproliferative activity against R1881-stimulated human LNCAP cells expressing androgen receptor at 14 uM treated 1 hr before R1881 addition measured after 72 hrs by BrdU incorporation assay; type: functional, cell-based
Outline: as §2, with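 “LNCaP” for “PC3”, “red-free RPMI 1640” for “red DMEM”, “0.5%” for “5%”, “before 0.1 nM R1881. After 72 h,” for “and cultured 24 h.”, “test versus R1881.” for “test.”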

[3] = target: T1, Androgen receptor (Homo sapiens); test: Binding affinity to AF1 region of N-terminus domain androgen receptor at 20 uM after 50 mins by coomassine blue staining based SDS-PAGE analysis
Outline: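 Recombinant AR AF1 (purified by Ni2+-agarose, then size exclusion) at 10 μM was incubated on ice for 50 min with 20 μM alkyne probe in DMSO, or DMSO alone. The reaction was then diluted in half and click-labeled with 10 μM fluorescein azide, 0.1 mM ascorbate and 0.1 mM Cu(II)-TBTA for 30–40 min at RT. Labeling of the AF1 band was read as fluorescence on SDS-PAGE.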

inhibition [2] | Structure (SMILES) | further results
 | CCCCCCCCCCCCCCCCCC(=O)/C=C/CCCOC[C@H](O)CO | inhibition [1]: Active
inactive | CC(=O)/C=C/CCCOC[C@H](O)CO | 
Active | CCCCCCCCCCC/C=C/C(=O)CCCCOC[C@H](O)CO | 
Active | CCCCCCCCCCCCC(=O)/C=C/CCCOC[C@H]1CO1 | 
Active | CCCCCCCCCCCCC(=O)CCCCCOC[C@H](O)CO | 
Active | CCCCCCCCCCCCC(=O)/C=C/CCCOC[C@@H](O)COCCOCCOCCO | 
Active | CCCCCCCCCCCCC(=O)/C=C/CCCCC[C@H](O)CO | 
Active | CCCCCCCCCCCCC(=O)/C=C/CCCOC[C@@H]1COC(C)(C)O1 | 
50% | CCCCCCCCCCCCC(=O)/C=C/CCCOC[C@@H](O)CO | Activity (PC-3): inactive; Activity (LNCaP): Active
Active | C#CCOC[C@@H](O)COCCC/C=C/C(=O)CCCCCCCCCCCC | Activity [3]: Active
Active | CCCCCCCCCCCCC(=O)/C=C/CCCOC[C@H](O)CO | Activity (PC-3): inactive; Activity (LNCaP): Active
Active | CCCCCCCCCCCCC(=O)/C=C/CCCOC[C@@H](O)CCl | 
inactive | CCCCCCCCCCC/C=C/C(=O)CCCCOC[C@@H](O)CO | 
